Test results: article PMC5061631 (Cell metabolism, 2016)

Legend:
H9c2 rat cardiomyoblasts = assay: ER stress protection assay: caspase 3/7 activation by tunicamycin; assay type: cell-based; settings: H9c2 cells, 0.5 µg/ml tunicamycin, 24 hr
Summary of the method: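 H9c2 cardiomyoblasts were seeded at 8,000 cells/well and grown 24 hr in DMEM with 10% FBS. Test compound or 1% DMSO vehicle was added, then 0.5 µg/ml tunicamycin 15 min later. After a further 24 hr, caspase 3/7 activity was read by luminescence. Background from cells without tunicamycin was subtracted, and values were normalised to vehicle-treated tunicamycin-exposed cells.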

perfused mouse heart = assay: Langendorff-perfused heart model of ischemia-reperfusion injury; settings: 1.6 µM for 5 min at reperfusion
Summary of the method: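 Mouse hearts were excised under tribromoethanol anaesthesia and perfused retrogradely at 4 ml/min in modified Krebs-Henseleit buffer with glucose, palmitate/BSA, lactate and pyruvate. After 20 min equilibration, hearts had 25 min global no-flow ischaemia and 60 min reperfusion. Test compound (1.6 µM) or 0.05% DMSO was infused for 5 min at reperfusion onset. Rate × developed pressure was normalised to pre-ischaemic baseline, infarct area was measured by TTC in 4–6 slices, and n = 6 per group.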

[1] = tested on: site IQ of mitochondrial respiratory complex I; assay type: biochemical, rat; settings: for IC50: read-out: IC50 against superoxide-H2O2 production from site IQ, isolated rat skeletal muscle mitochondria
Summary of the method: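 Freshly isolated rat skeletal muscle mitochondria, in the high-throughput screen run in 1,536-well format with library compounds at 10 µM. H2O2 was detected by Amplex UltraRed, which horseradish peroxidase oxidises to fluorescent resorufin. Data were normalised to the plate median signal, and rotenone was included on every plate as the positive site IQ inhibitor.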

intestinal stem cells = assay: In vivo stem cell proliferation assays in Drosophila intestine; parameters: species or system Drosophila melanogaster; settings: dietary, 800 nM; 50 µM tunicamycin
Summary of the method: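 Tunicamycin model: w;esgGal4,UAS-GFP virgins were crossed to Oregon Red males. Six-day-old offspring were starved 4 hr, fed 24 hr on 5% sucrose with 0.8% DMSO plus test compound, starved 1 hr, then given the same food with 50 µM tunicamycin for 24 hr. Adult female intestines were fixed and immunostained for phospho-histone H3, and positive cells were counted manually.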

site IQ = settings: ref Orr et al., 2013; cited from earlier work

| SMILES | caspase 3/7 activation by tunicamycin (H9c2 rat cardiomyoblasts) | post-ischemic recovery of cardiac function (rate × pressure product) (perfused mouse heart; 25 min ischemia) | infarct size (perfused mouse heart; TTC staining) | IC50 [1] [nM] | suppression of tunicamycin-induced increase in mitotic marker phospho-histone H3 (intestinal stem cells) | concentrations with off-target effects (site IQ) [µM] | inhibition of the fluorescent signal (positive inhibitor of site IQ) ([1]; plate control in screen) [%] |
| --- | --- | --- | --- | --- | --- | --- | --- |
| CC(=O)Nc1cccc(NC(=O)C(=O)NCCc2sc(-c3ccc(C)cc3)nc2C)c1 [S1QEL1.1] | strongly attenuated caspase activation | significantly improved | small but significant decrease | 70 | up to 45% |  |  |
| O=[N+]([O-])c1ccc(Oc2ccc(S(=O)(=O)NC3CCCCC3)cc2)cc1 [CN-POBS, N-cyclohexyl-4-(4-nitrophenoxy) benzenesulfonamide] |  |  |  |  |  | > 10 |  |
| C=C(C)[C@H]1Cc2c(ccc3c2O[C@@H]2COc4cc(OC)c(OC)cc4[C@@H]2C3=O)O1 [Rotenone, reference compound] |  |  |  |  |  |  | > 85 |
| CCCCC1CCC(C(=O)NCCS(=O)(=O)N2CCN(c3cccc(Cl)c3)CC2)CC1 (stereo not shown) [S1QEL2.2] | also did so at higher concentrations |  |  | 1500 | up to 45% |  |  |
